Laboratory results as given in ChEMBL document CHEMBL1795304, “Synthesis, antitumor and antimicrobial activities of 4-(4-chlorophenyl)-3-cyano-2-(β-O-glycosyloxy)-6-(thien-2-yl)-nicotinonitrile” (2011).

What was measured:
Format in all cases: functional
MCF7 [1] = assay: Cytotoxicity against human MCF7 cells assessed as inhibition of cell viability at 25 ug/mL after 48 hrs by MTT assay; settings: MCF7, 48 h
Method in brief: (§1)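 MCF7 cells kept in DMEM with 10% FBS, 2 mM L-glutamine and antibiotics at 37 °C, 5% CO2. Cells plated at 0.5 × 10⁵ per well in serum-free medium and exposed for 48 h to DMSO-dissolved compound (25, 50, 100 µg/mL). MTT then added for 4 h and formazan dissolved in acidified isopropanol. Absorbance read at 570 nm in triplicate, expressed as % viability versus untreated cells.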

Staphylococcus aureus = assay: Antimicrobial activity against Staphylococcus aureus at 1 ug/mL after 48 hrs by cup plate agar diffusion method; settings: read-out: IZ
Method in brief: (§2)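 Cup plate agar diffusion. Compounds dissolved in DMSO at 1 µg/mL. Plates incubated 48 h at 37 °C, then inhibition zone diameter measured in mm. DMSO served as solvent control and ampicillin as reference.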

Escherichia coli = assay: Antimicrobial activity against Escherichia coli at 1 ug/mL after 48 hrs by cup plate agar diffusion method; settings: read-out: IZ; method in brief: as §2
Bacillus subtilis = assay: Antimicrobial activity against Bacillus subtilis at 1 ug/mL after 48 hrs by cup plate agar diffusion method; settings: read-out: IZ; method in brief: as §2
Pseudomonas aeruginosa = assay: Antimicrobial activity against Pseudomonas aeruginosa at 1 ug/mL after 48 hrs by cup plate agar diffusion method; settings: read-out: IZ; method in brief: as §2
MCF7 [2] = assay: Cytotoxicity against human MCF7 cells assessed as inhibition of cell viability at 50 ug/mL after 48 hrs by MTT assay; settings: MCF7, 48 h; method in brief: as §1
MCF7 [3] = assay: Cytotoxicity against human MCF7 cells assessed as inhibition of cell viability at 100 ug/mL after 48 hrs by MTT assay; settings: MCF7, 48 h; method in brief: as §1

SMILES	inhibition at 25 µg/mL (MCF7 [1])	zone of inhibition at 1 µg/mL (Staphylococcus aureus)	zone of inhibition at 1 µg/mL (Escherichia coli)	zone of inhibition at 1 µg/mL (Bacillus subtilis)	zone of inhibition at 1 µg/mL (Pseudomonas aeruginosa)	inhibition at 50 µg/mL (MCF7 [2])	inhibition at 100 µg/mL (MCF7 [3])
N#Cc1c(-c2ccc(Cl)cc2)cc(-c2cccs2)nc1O[C@@H]1O[C@H](CO)[C@@H](O)[C@H]1O	0%	10 mm	6 mm	7 mm	28 mm	0%	0%
CC(=O)OC[C@H]1O[C@@H](Oc2nc(-c3cccs3)cc(-c3ccc(Cl)cc3)c2C#N)[C@H](OC(C)=O)[C@@H]1OC(C)=O	2%	9 mm	3 mm	8 mm	25 mm	7%	12%
N#Cc1c(-c2ccc(Cl)cc2)cc(-c2cccs2)nc1O[C@@H]1O[C@H](CO)[C@@H](O[C@@H]2O[C@H](CO)[C@H](O)[C@H](O)[C@H]2O)[C@H](O)[C@H]1O	–	5 mm	0 mm	3 mm	10 mm	–	–
CC(=O)OC[C@H]1O[C@@H](Oc2nc(-c3cccs3)cc(-c3ccc(Cl)cc3)c2C#N)[C@H](OC(C)=O)[C@@H](OC(C)=O)[C@H]1OC(C)=O	0%	12 mm	5 mm	10 mm	26 mm	5%	20%
COc1cccc2c1C(=O)c1c(O)c3c(c(O)c1C2=O)C[C@@](O)(C(=O)CO)C[C@@H]3O[C@H]1C[C@H](N)[C@H](O)[C@H](C)O1 [DOXORUBICIN]	6%	–	–	–	–	15%	50%
N#Cc1c(-c2ccc(Cl)cc2)cc(-c2cccs2)nc1O[C@@H]1O[C@H](CO)[C@H](O)[C@H](O)[C@H]1O	–	0 mm	0 mm	0 mm	0 mm	–	–
CC(=O)OC[C@H]1O[C@@H](Oc2nc(-c3cccs3)cc(-c3ccc(Cl)cc3)c2C#N)[C@H](OC(C)=O)[C@H]1OC(C)=O	0%	–	–	–	–	0%	8%
CC(=O)OC[C@H]1O[C@@H](Oc2nc(-c3cccs3)cc(-c3ccc(Cl)cc3)c2C#N)[C@H](OC(C)=O)[C@@H](OC(C)=O)[C@@H]1OC(C)=O	0%	8 mm	3 mm	11 mm	13 mm	5%	10%
CC1(C)S[C@@H]2[C@H](NC(=O)[C@H](N)c3ccccc3)C(=O)N2[C@H]1C(=O)O [AMPICILLIN]	–	7 mm	2 mm	6 mm	23 mm	–	–
N#Cc1c(-c2ccc(Cl)cc2)cc(-c2cccs2)nc1O[C@@H]1O[C@H](CO)[C@@H](O)[C@H](O)[C@H]1O	0%	3 mm	0 mm	1 mm	0 mm	0%	0%
O=c1[nH]cc(F)c(=O)[nH]1 [FLUOROURACIL]	0%	–	–	–	–	0%	7%
CC(=O)OC[C@H]1O[C@@H](O[C@H]2[C@H](OC(C)=O)[C@@H](OC(C)=O)[C@H](Oc3nc(-c4cccs4)cc(-c4ccc(Cl)cc4)c3C#N)O[C@@H]2COC(C)=O)[C@H](OC(C)=O)[C@@H](OC(C)=O)[C@H]1OC(C)=O	0%	–	–	–	–	5%	10%
N#Cc1c(-c2ccc(Cl)cc2)cc(-c2cccs2)nc1O[C@@H]1O[C@H](CO)[C@H](O)[C@H]1O	–	3 mm	2 mm	3.5 mm	9 mm	–	–
